The nature of the data set: Toxicity liver stage against HepG2, at 10uM. Details: test concentration 10 uM, cell line HepG2-A16-CD81EGFP. The following applies: human, HepG2-A16-CD81EGFP cells; read-out: INHIBITION
In kind it is cell-based. The gist of the method: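 Uninfected HepG2-A16-CD81EGFP cells, 3 × 10^3 per well, 1536-well, plated on prespotted compound at 10 μM final, parasite-free screening media added to match infected plates; puromycin 10 μM positive, DMSO 0.5% negative; run in parallel with 48 h PbLuc assay at 37 °C, 5% CO2; viability by CellTiter-Glo luminescence, normalized to controls.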
With `CN1CC(=O)N(c2cccc(F)c2)CC12CCN(Cc1ccco1)C2` (stereo not given), the cytotoxicity at 10 µM is 4.06%.

Consider `CCc1cnc2c(c1Nc1ccncc1)c(=O)n(C)c(=O)n2C`, for which the cytotoxicity at 10 µM amounted to 1.86%.

In the case of `Cn1ccnc1CN1CCC2(CC1)CN(CC1CC1)C(=O)CO2`, the cytotoxicity at 10 µM was found to be 1.7%.

As for `COCCNC(=O)c1cc(OC)c2ccoc2c1`, the cytotoxicity at 10 µM is -2.49%.

Turning to `CCS(=O)(=O)N1CCN(C(=O)c2ccc(Cn3cc(Br)cn3)cc2)CC1`, the cytotoxicity at 10 µM is -2.61%.

On to `Cc1ncc(CNC(=O)c2nn(C)c3c2CS(=O)(=O)CC3)s1`, for which the cytotoxicity at 10 µM is -2.44%.

As to `CCCN1CCCC(O)(c2nc(C)c(COc3ccccc3)s2)CC1` (stereo not given), the cytotoxicity at 10 µM was determined as 2.27%.

On to `CCn1ncc(C(=O)NCCc2nc(-c3ccncc3)n[nH]2)c1C`, for which the cytotoxicity at 10 µM was determined as 6.87%.

As to `CC(=O)N1CC(c2n[nH]c3ncccc23)C1`, the cytotoxicity at 10 µM came out at 19.5%.

Regarding `CC(C)c1nccn1-c1cncc(C2CCCN2Cc2cccnc2)n1` (stereo not given), the cytotoxicity at 10 µM is -6.27%.

Turning to `COCCCS(=O)(=O)N1CCN(C(C)(C)CO)CC1`, the cytotoxicity at 10 µM was -6.46%.

Regarding `Cn1ccnc1C(=O)NCCS(=O)(=O)c1ccc(C(C)(C)C)cc1`, the cytotoxicity at 10 µM was found to be 3.62%.

Consider `COc1ccc(C(=O)NS(=O)(=O)c2cc(Cl)sc2Cl)cc1OC(F)F`, for which the cytotoxicity at 10 µM is -4.73%.

For the compound `Cc1nc(CN2CCCC2Cn2cccn2)nc2ccccc12` (stereo not given), the cytotoxicity at 10 µM was -51.7%.

In the case of `COCCCN(CCOC)C(=O)Nc1ccc(Br)cc1`, the cytotoxicity at 10 µM stood at 6.66%.

As for `O=C(NCC1CC1)C1CSCN1S(=O)(=O)c1cc(F)cc(F)c1` (stereo not given), the cytotoxicity at 10 µM stood at 6.35%.

`FC(F)(F)c1c[nH]c(C2CCN(c3ncccn3)CC2)n1`: the cytotoxicity at 10 µM is -5.1%.

Turning to `CCc1nc(C2CCCN2c2ncc(Br)cn2)no1` (stereo not given), the cytotoxicity at 10 µM is -0.36%.

With `CCc1nnc2n1CC(CNc1cnc3ccccc3n1)CC2` (stereo not given), the cytotoxicity at 10 µM was -37.4%.

Consider `CCOCCCC(=O)NCC(c1ccccc1)N1CCc2sccc2C1` (stereo not given), for which the cytotoxicity at 10 µM came to 2.69%.

As for `CN(Cc1ccc(Cl)s1)C(=O)CN1CC(n2cccn2)C1`, the cytotoxicity at 10 µM was -6.88%.

As for `CSc1ccc(OCCN2CCC(n3cncn3)CC2)cc1`, the cytotoxicity at 10 µM is -12.6%.

Regarding `N#Cc1ccsc1N1CCC(Sc2ncc[nH]2)C1=O` (stereo not given), the cytotoxicity at 10 µM is 2.72%.

For `COCCCN(C)c1ncccc1I`, the cytotoxicity at 10 µM turned out to be 2.28%.

Take `CC(NCCN1CCC(N(C)C)CC1)c1ccc(Cl)s1` (stereo not given): the cytotoxicity at 10 µM was 25.9%.

Regarding `CN1CC(C(=O)NCCc2ccc3c(c2)OCCO3)CC1=O` (stereo not given), the cytotoxicity at 10 µM was found to be 5.51%.

For `CN(CCc1ccccc1)c1cnn(C)c(=O)c1Br`, the cytotoxicity at 10 µM was -7.22%.

On to `Cc1cnn(CC2CN(CCN3CCCC3=O)CCO2)c1` (stereo not given), for which the cytotoxicity at 10 µM was -9.7%.

Consider `CCc1noc(C(C)N(C)CC(=O)Nc2ccc(C)cc2)n1` (stereo not given), for which the cytotoxicity at 10 µM is -6.42%.

Take `O=C(Cc1ccccc1F)N1CCN(C(=O)c2cccc(F)c2)CC1`: the cytotoxicity at 10 µM is 7.7%.

Consider `CNc1cc(N2CCCC2CNCc2c[nH]nc2C(C)(C)C)ncn1` (stereo not given), for which the cytotoxicity at 10 µM came to 7.91%.

With `COCCN1C(=O)CC(c2cccnc2)C12CCN(C)CC2` (stereo not given), the cytotoxicity at 10 µM is -97.6%.

Regarding `c1cc(CN2CC[C@@H]3CN(c4cncnc4)C[C@@H]3C2)ccn1`, the cytotoxicity at 10 µM is -116%.

As to `CC(C)OC[C@H]1CCC[C@]12CN(C(=O)C1CCOCC1)CCO2`, the cytotoxicity at 10 µM is -99.1%.

Turning to `COCC(=O)N1CC[C@@H](N2CCOCC2)[C@@H]1Cc1cccnc1`, the cytotoxicity at 10 µM was -95.5%.

Regarding `O=S(=O)(c1ccccc1)N1CCC[C@]2(C[C@@H](OCC3CC3)CO2)C1`, the cytotoxicity at 10 µM is -69.2%.

Consider `Cn1cc(CN2CCC3(CCCCN3S(C)(=O)=O)CC2)cn1`, for which the cytotoxicity at 10 µM is -76.9%.

As to `CC(CCN1CCCn2nc(CNS(C)(=O)=O)cc2C1)c1ccccc1` (stereo not given), the cytotoxicity at 10 µM stood at 8.85%.

`OCC1CCCCN1Cc1cc(O)c2cccc(F)c2n1` (stereo not given): the cytotoxicity at 10 µM was -0.357%.

In the case of `Cc1ccc(-c2cn[nH]c2C2CCCN(c3ncccn3)C2)cc1` (stereo not given), the cytotoxicity at 10 µM was 87.3%.

On to `CCCc1nc(N2CCN(Cc3ccccn3)CC2)c2cnn(C)c2n1`, for which the cytotoxicity at 10 µM was found to be 1.89%.

`CC(=O)Nc1cccc(C(=O)N(C)C(C)Cc2cc(C)ccn2)c1` (stereo not given): the cytotoxicity at 10 µM stood at 11%.

In the case of `O=C1O[C@@H]2CN(C3CCOCC3)C[C@@H]2N1CCc1cccc(Cl)c1`, the cytotoxicity at 10 µM was -1.11%.

Consider `COCc1cc(CN(C)C(C(=O)O)c2cc(C)c(OC)c(C)c2)n[nH]1` (stereo not given), for which the cytotoxicity at 10 µM amounted to 1.07%.

Regarding `CC(C)Cc1nc(CO)n(-c2ccc3c(c2)OCCO3)n1`, the cytotoxicity at 10 µM was -1.86%.

As to `CCC[C@@H]1CN(Cc2ccc3c(c2)OCCO3)C[C@H]1C(=O)O`, the cytotoxicity at 10 µM stood at 0.324%.

Consider `CCC[C@H]1CN(S(C)(=O)=O)C[C@@H]1NC(=O)CCOCC`, for which the cytotoxicity at 10 µM stood at 0.224%.

Regarding `Cc1cc2nc(C(C)C)cc(N(C)CC3CCN(C(C)C)C3)n2n1` (stereo not given), the cytotoxicity at 10 µM came to 7.26%.

Take `COC(=O)[C@]12CNC[C@H]1CN(Cc1nc(C)c[nH]1)C2`: the cytotoxicity at 10 µM amounted to 6.01%.

Regarding `O=C(O)c1cc(-c2ccoc2)cc(S(=O)(=O)NC2CC2)c1`, the cytotoxicity at 10 µM is -2.18%.

As to `NC(=O)CN1CCCC(C(=O)N2CCC(Oc3ncccn3)CC2)C1` (stereo not given), the cytotoxicity at 10 µM was -41.6%.

Regarding `CCc1cc(N(C)Cc2nonc2C)nc(N2CCOCC2)n1`, the cytotoxicity at 10 µM is -8.07%.

As for `CCCc1nc(C)cc(N2Cc3cnn(CCO)c3C2)n1`, the cytotoxicity at 10 µM was -129%.

As to `O=C(c1cccc(CO)n1)N1CCCC1c1nc2cc(F)ccc2[nH]1` (stereo not given), the cytotoxicity at 10 µM is -1.26%.

On to `COC1CCCN(c2nc(C)nc3c2CCN(Cc2ccco2)CC3)C1` (stereo not given), for which the cytotoxicity at 10 µM worked out at 2.02%.

As to `CCN1CCCc2cc(-c3cncn3C(C)CN3CCOCC3)ccc21` (stereo not given), the cytotoxicity at 10 µM is 12.6%.

As for `O=C1CO[C@@H]2CN(CC3CCOC3)C[C@H]2N1Cc1cccc(F)c1` (stereo not given in full), the cytotoxicity at 10 µM is -73.5%.

Regarding `Cc1ccc(C(=O)N2C[C@H]3CCCC(OCc4cccnc4)[C@H]3C2)cn1` (stereo not given in full), the cytotoxicity at 10 µM is 4.93%.

For the compound `N#Cc1ccc(N2CCC3(CCC(=O)N3Cc3cccnc3)CC2)nc1`, the cytotoxicity at 10 µM is -112%.

As to `CN1CCN(Cc2cn3c(n2)CN(Cc2cccc(F)c2)CC3)CC1`, the cytotoxicity at 10 µM was -125%.

For `CN(C)CCN1C(=O)C2(CCN(CC3CC3)CC2)c2ccccc21`, the cytotoxicity at 10 µM is -120%.

Turning to `Cc1nc(CN2CCOCC3(CCN(c4ncccn4)CC3)C2)cs1`, the cytotoxicity at 10 µM came out at 14.9%.

In the case of `Cc1noc([C@H]2C[C@@H]3CCN(CC4CCOCC4)C[C@H]3O2)n1`, the cytotoxicity at 10 µM is -103%.

As to `c1ccc(O[C@@H]2CN(Cc3nccs3)[C@@H]3CCCO[C@@H]32)nc1`, the cytotoxicity at 10 µM was -8.52%.

With `Cn1ccc(CN2CCCC23CCN(Cc2nccn2C)CC3)n1`, the cytotoxicity at 10 µM was -109%.

As to `O=C(NCC1CC2(CO1)CN(Cc1cccs1)C2)C1CCC1` (stereo not given), the cytotoxicity at 10 µM is -94.1%.

Consider `O=C(Cc1ccccn1)N1CCC2(CC1)CN(c1ncccn1)CCO2`, for which the cytotoxicity at 10 µM is -74.3%.

As for `O=C(COC[C@@]12CCC[C@@H]1CN(C1CCC1)C2)N1CCCC1`, the cytotoxicity at 10 µM was -110%.

Regarding `O=C(c1cccc(O)c1)N1CCC2(CCN2c2ncccn2)C1` (stereo not given), the cytotoxicity at 10 µM was -139%.

On to `CCOc1cccc(C(=O)N2C[C@@H]3CC[C@H]2CN(C(=O)C2CCC2)C3)c1`, for which the cytotoxicity at 10 µM worked out at 5.73%.

Source of the values: ChEMBL document CHEMBL4513216, “Probing the Open Global Health Chemical Diversity Library for Multistage-Active Starting Points for Next-Generation Antimalarials” (ACS Infect Dis, 2020).
